Holding throughout (type): functional
For assay [1], the system named is Rattus norvegicus. The experiment in a line: Ratio of plasma HDL cholesterol/total cholesterol at 200 g/kg for 3 days. The conditions noted are these: in the assay text read “200 mg/kg” for “200 g/kg”. The method, boiled down: (§1)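 Young male Wistar rats (120–150 g), groups of eight, fed ad libitum rodent diet with 0.5% w/w cholesterol and 0.25% cholic acid for 10 days. Compound suspended in 0.5% w/w tragacanth mucilage and given daily by stomach tube over the final 3 days; controls got vehicle. After overnight starvation, rats were killed 3 h post final dose and cardiac blood taken into heparin.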

The species entered for assay [2] is Rattus norvegicus. The experiment in a line: Change in plasma triglycerides in normocholesterolemic rats at 0.2 % composition of dose with diet given in a period of 3 days. Put shortly: (§2)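 Young male Wistar rats (120–150 g) fed basal powdered rodent diet ad libitum, with compound mixed into the diet at 0.2% w/w for 3 or 7 days. Plasma triglyceride and total cholesterol were then measured by standard enzymatic methods. Results are % change relative to controls.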

Assay [3] deals with Rattus norvegicus. Description: Percent change in plasma triglycerides in cholesterol-fed rats at 200 mg/kg dose given in a period of 3 days. The method, boiled down:
as §1

Assay [4] concerns Rattus norvegicus. The experiment in a line: Percent change in plasma total cholesterol in cholesterol-fed rats at 200 mg/kg dose given in a period of 3 days. The method, boiled down:
as §1

Assay [5] is filed under the species Rattus norvegicus. Description: Change in plasma total cholesterol in normocholesterolemic rats at 0.2 % composition of dose with diet given in a period of 3 days. Put shortly:
as §2

In assay [6] the test system is Rattus norvegicus. Description: The compound was tested for % change in plasma HDL cholesterol in cholesterol-fed rats at 200 mg/kg dose given in a period of 3 days;. The method, boiled down:
as §1

Assay [7] is described as follows: Ratio of plasma HDL cholesterol/total cholesterol at 25 mg/kg for 3 days. Put shortly:
as §1

The species named for assay [8] is Rattus norvegicus. Description: The compound was tested for % change in plasma triglycerides in normocholesterolemic rats at 0.2 % composition of dose with diet given in a period of 3 days. Put shortly:
as §2

The test system of assay [9] is Rattus norvegicus. Description: Percent change in plasma HDL cholesterol in cholesterol-fed rats at 200 mg/kg dose given in a period of 3 days. Put shortly: as §1
The species named for assay [10] is Rattus norvegicus. Description: The compound was tested for % change in plasma total cholesterol in normocholesterolemic rats at 0.2 % composition of dose with diet given in a period of 7 days. Put shortly: as §2
For assay [11], the species on record is Rattus norvegicus. The experiment in a line: The compound was tested for % change in plasma triglycerides in normocholesterolemic rats at 0.2 % composition of dose with diet given in a period of 7 days. Put shortly:
as §2

A short description of assay [12]: Ratio of plasma HDL cholesterol/total cholesterol at 200 mg/kg for 3 days. Put shortly: as §1
Assay [13] in a line: Ratio of plasma HDL cholesterol/total cholesterol at 100 mg/kg for 3 days. Put shortly: as §1
Assay [14] concerns Rattus norvegicus. The experiment in a line: The compound was tested for % change in plasma total cholesterol in cholesterol-fed rats at 25 mg/kg dose given in a period of 3 days. The method, boiled down: as §1
Assay [15] concerns Rattus norvegicus. The experiment in a line: The compound was tested for % change in plasma total cholesterol in cholesterol-fed rats at 100 mg/kg dose given in a period of 3 days. The method, boiled down: as §1
In assay [16] the test system is Rattus norvegicus. The experiment in a line: The compound was tested for % change in plasma HDL cholesterol in cholesterol-fed rats at 25 mg/kg dose given in a period of 3 days. The method, boiled down: as §1
The subject of assay [17] is Rattus norvegicus. Description: The compound was tested for % change in plasma total cholesterol in cholesterol-fed rats at 50 mg/kg dose given in a period of 3 days. Put shortly: as §1
Assay [18] relates to Rattus norvegicus. Description: The compound was tested for % change in plasma HDL cholesterol in cholesterol-fed rats at 50 mg/kg dose given in a period of 3 days. The method, boiled down:
as §1

For assay [19], the system named is Rattus norvegicus. Description: The compound was tested for % change in plasma HDL cholesterol in cholesterol-fed rats at 100 mg/kg dose given in a period of 3 days. The method, boiled down:
as §1

In assay [20] the test system is Rattus norvegicus. The experiment in a line: % change in plasma triglycerides in cholesterol-fed rats at 100 mg/kg dose given in a period of 3 days administered orally. The conditions noted are these: route oral. The method, boiled down: as §1
Assay [21] in a line: Ratio of plasma HDL cholesterol/total cholesterol at 50 mg/kg for 3 days. Put shortly:
as §1

In assay [22] the test system is Rattus norvegicus. The experiment in a line: The compound was tested for % change in plasma triglycerides in cholesterol-fed rats at 25 mg/kg dose given in a period of 3 days. Put shortly: as §1
Assay [23] deals with Rattus norvegicus. Description: The compound was tested for % change in plasma triglycerides in cholesterol-fed rats at 50 mg/kg dose given in a period of 3 days. The method, boiled down:
as §1

The species named for assay [24] is Rattus norvegicus. The experiment in a line: Tested for % change in plasma triglycerides in normocholesterolemic rats at 0.2 % composition of dose with diet given in a period of 3 days. Put shortly: as §2
The species entered for assay [25] is Rattus norvegicus. Description: Tested for % change in plasma total cholesterol in normocholesterolemic rats at 0.2 % composition of dose with diet given in a period of 3 days. Put shortly: as §2
For assay [26], the system named is Rattus norvegicus. Description: The compound was tested for % change in plasma triglycerides in cholesterol-fed rats at 100 mg/kg dose given in a period of 3 days. The method, boiled down:
as §1

Assay [27] is filed under the species Rattus norvegicus. Description: tested for % change in plasma triglycerides in normocholesterolemic rats at 0.2 % composition of dose with diet given in a period of 3 days. Put shortly: as §2
The mark [28] stands for this setting: dose 200 mg/kg, in the assay text read “200 mg/kg” for “25 mg/kg”.

For `CC(C)(C)c1ccc(C(=O)Nc2ccc(Br)cc2C(=O)[O-])cc1.[Na+]`, the “Change in HDL/total cholesterol ratio” value in assay [1] was determined as 64. Besides, the Change in assay [2] was -18%; in assay [3], 15%; in [4], -7%; in assay [5], -42%; in assay [6], 57%.
As to `Cc1ccc2nc(-c3ccc(CC(C)(C)C)cc3)oc(=O)c2c1`, the Ratio in [7] (setting [28]) worked out at 50. The Change in [3] was 23%; in assay [8], 16%; in assay [4] it was -12%; in assay [5], -10%; in [9], 28%.
For the compound `Cc1ccc2nc(-c3ccccc3C(C)(C)C)oc(=O)c2c1`, the Ratio in assay [7] (setting [28]) turned out to be 6. In addition, the Change in assay [3] is on record as -25%; in assay [4] it was -6%; in assay [10], -11%; in assay [11], -13%; in assay [9], -3%.
As to `Cc1ccc2nc(-c3ccc(C(C)(C)C)cc3)oc(=O)c2c1`, the Ratio was 31 in assay [7] (dose 25 mg/kg), 92 in [12], 65 in [13] and 56 in assay [21]. The Change in assay [3] is on record as -17%; in assay [14], -5%; in assay [15] it was -34%; in [4], -27%; in [16] it was 30%; in assay [10], -15%. Also, the Change in assay [17] was -19%; in assay [18], 31%; in assay [11], -33%; in assay [19], 15%; in [20], -18%; in [22] it was -1%. The Change in assay [9] came out at 50%; in assay [23] it was 21%.
For `Cc1ccc(NC(=O)c2ccc(C(C)(C)C)cc2)c(C(=O)O)c1`, the Change in assay [24] was -16%; in [3], 8%; in assay [4], -9%; in [25], -15%; in assay [9] it was 91%. Also, the “Change in HDL/total cholesterol ratio” value in assay [1] is 47.
Consider `Cc1ccc2nc(-c3ccccc3)oc(=O)c2c1`, for which the Ratio in assay [7] (setting [28]) is given as 4. Further, the Change in assay [3] is listed as -4%; in [4], -2%; in assay [10], -12%; in [11] it was -1%; in assay [9], -2%.
For `CC(C)(C)c1ccc(-c2nc3ccc(Br)cc3c(=O)o2)cc1`, the Ratio is on record as 110 in assay [13] and 49 in assay [21]. Further, the “Change in HDL/total cholesterol ratio” value in assay [1] came to 114. Besides, the Change is given as -3% in [3]; -25% in [15]; -25% in assay [4]; -39% in [10]; -12% in assay [17]; 40% in assay [18]. Moreover, the Change in assay [11] is recorded as -40%; in [5], -47%; in [19], 71%; in assay [26] it was -6%; in assay [27] it was -16%; in assay [9], 74%. Besides, the Change in assay [23] is 6%.
